In the library only some 1% were active in any assay of this set; here they are far more common.
Fh CTSL1 inh – Fasciola hepatica cathepsin L1 inhibitors, primary screen, counter-screen for PFM18AAP inhibitor project, biochemical, QFRET, fluorogenic peptide substrate; recombinant F. hepatica cathepsin L1, Z-Leu-Arg-MCA fluorescence; inhibition, % at 5.96 µM; 300,000 compounds, 0.49% hits; AID 1906, 2009;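 active = inhibition above the mean of all tested compounds plus 3 SD, set per screening campaign, cut at about 17% in these data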;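 also: 0% = plate median of test compound wells and 100% = 1 µM Z-Phe-Ala-diazomethylketone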
Lipid droplet – inhibitors of hepatocyte lipid droplet formation, primary screen, imaging, high-throughput imaging, BODIPY stain; 240,000 compounds, 0.4% hits; AID 1656, 2009; AML12 mouse hepatocytes, oleate lipid droplets; inhibition, % at 6.5 µM;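 active = lipid droplet intensity inhibited by at least 50%, with more than 500 cells counted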
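Material – AML12 mouse liver cells · Also added – oleate loading, 100 µM · Compound dosing – 6.5 µM single-point dosing · Times – overnight treatment with compound plus oleate · Measured by – fluorescence imaging, 20x objective, two fields per well · Read-out – percent inhibition of filter-corrected integrated lipid droplet intensity per well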
Arr AP2 block – inhibitors of beta-arrestin/AP2 binding, primary screen, biochemical, GPCR trafficking, flow cytometry. beta-arrestin 1 C-terminal peptide binding to AP2 beta2-adaptin appendage (human). FITC-arrestin peptide / GST-AP2 beads; AP2 beta2 appendage carries R879A mutation. inhibition, % at 10 µM. 340,000 compounds, 0.31% hits;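 active = inhibition above a set limit, near 3 SD of compounds lacking own fluorescence, cut at about 54% in these data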;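 also: plate controls were DMSO wells for no effect and 5 µM unlabelled arrestin peptide for full effect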
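System: GST-AP2 R879A glutathione beads; medium: PBS, Tween 20 0.05%, BSA 0.1%; reagent: fluorescein-tagged arrestin peptide at 50 nM final; schedule: pre-incubation 12 min, peptide binding 1 h, room temperature; detection: flow cytometry, FL1 (488/535 nm); read-out: inhibition as reduced fluorescein signal on beads, percent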
pCIP destab – p/CIP-EGFP fusion destabilizers, primary screen, fluorescence, F442A cells. Q05BA5. 16 h. decrease of EGFP signal, % at 10 µM. 290,000 compounds, 0.01% hits. AID 1984, 2009;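 active = EGFP signal decrease of at least 30% at 10 µM or well 3 SD below plate mean, unless failing retest; inactive = the rest, including hits failing retest or dose response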
Target sequence (Q05BA5 1-1403): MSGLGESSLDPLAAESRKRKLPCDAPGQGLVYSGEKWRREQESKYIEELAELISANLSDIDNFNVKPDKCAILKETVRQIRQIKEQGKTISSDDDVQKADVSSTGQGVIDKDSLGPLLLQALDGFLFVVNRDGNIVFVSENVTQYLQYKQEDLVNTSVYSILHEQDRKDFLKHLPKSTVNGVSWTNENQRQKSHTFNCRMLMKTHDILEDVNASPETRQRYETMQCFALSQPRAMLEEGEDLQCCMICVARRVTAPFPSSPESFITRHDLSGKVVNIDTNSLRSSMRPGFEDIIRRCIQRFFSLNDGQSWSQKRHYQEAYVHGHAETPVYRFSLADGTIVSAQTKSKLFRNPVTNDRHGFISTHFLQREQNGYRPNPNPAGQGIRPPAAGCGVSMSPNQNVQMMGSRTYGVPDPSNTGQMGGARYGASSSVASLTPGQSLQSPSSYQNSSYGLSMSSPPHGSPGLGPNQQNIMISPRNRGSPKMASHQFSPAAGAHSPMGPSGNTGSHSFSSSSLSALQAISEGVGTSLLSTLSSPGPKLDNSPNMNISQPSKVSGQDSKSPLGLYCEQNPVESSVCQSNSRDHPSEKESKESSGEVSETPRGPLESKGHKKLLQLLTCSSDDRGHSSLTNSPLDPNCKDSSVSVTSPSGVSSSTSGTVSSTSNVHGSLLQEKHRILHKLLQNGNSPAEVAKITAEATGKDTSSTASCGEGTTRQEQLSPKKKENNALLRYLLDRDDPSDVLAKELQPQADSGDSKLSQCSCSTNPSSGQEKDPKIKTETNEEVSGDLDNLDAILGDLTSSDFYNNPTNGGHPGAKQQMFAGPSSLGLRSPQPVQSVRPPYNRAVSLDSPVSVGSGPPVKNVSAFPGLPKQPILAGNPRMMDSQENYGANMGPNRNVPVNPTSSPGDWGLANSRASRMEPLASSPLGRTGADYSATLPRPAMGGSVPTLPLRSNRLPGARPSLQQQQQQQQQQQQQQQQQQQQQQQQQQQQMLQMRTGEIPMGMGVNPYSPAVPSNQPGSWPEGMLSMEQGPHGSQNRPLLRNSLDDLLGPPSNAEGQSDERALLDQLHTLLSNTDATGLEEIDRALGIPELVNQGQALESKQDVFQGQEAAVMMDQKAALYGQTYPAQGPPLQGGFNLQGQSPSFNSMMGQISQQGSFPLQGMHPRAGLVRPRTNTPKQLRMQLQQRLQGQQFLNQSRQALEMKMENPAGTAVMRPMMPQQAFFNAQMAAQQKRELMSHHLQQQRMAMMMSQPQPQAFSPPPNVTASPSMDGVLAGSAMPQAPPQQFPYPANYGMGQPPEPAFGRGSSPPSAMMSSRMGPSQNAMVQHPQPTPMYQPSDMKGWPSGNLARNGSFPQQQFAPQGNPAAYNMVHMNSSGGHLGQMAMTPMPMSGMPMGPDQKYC
Active calls of the source: *.

`Cc1ccc(C)c(N2CCN(CC3CCCCC3)CC2)c1` gave Fh CTSL1 inh -1, Lipid droplet 11, Arr AP2 block 5 and pCIP destab -7.
FC(F)(F)c1cc(C(F)(F)F)c2ccc(Oc3ccccc3)nc2n1 was read as Fh CTSL1 inh 4, Arr AP2 block 5 and pCIP destab -1.
`Cc1ccc(S(=O)(=O)NCCC(=O)N2CCCCCCC2)cc1C` gave Fh CTSL1 inh -3 and Arr AP2 block 5.
COc1cc(NS(=O)(=O)c2ccc(NC(=O)CN3C(=O)c4ccccc4C3=O)cc2)nc(OC)n1 was read as Fh CTSL1 inh -4, Lipid droplet 12, Arr AP2 block 2 and pCIP destab -4.
For COC(CN(C(=O)CCl)C(C(=O)NC1CCCCC1)c1ccccc1C)OC (stereo not drawn) the results were Fh CTSL1 inh 20*, Lipid droplet -4, Arr AP2 block -3 and pCIP destab 12.
Screening CCCCN(C)CCNC(=O)C(NC(=O)C1CCC(C)CC1)C(C)C (stereo not drawn) returned Fh CTSL1 inh 56*, Lipid droplet -13, Arr AP2 block -4 and pCIP destab 3.
Screening CC(=O)N1CCc2[nH]c3ccc(C)cc3c2C1 returned Fh CTSL1 inh 51*, Arr AP2 block 18 and pCIP destab 12.
Screening CN(CC(=O)Nc1ccc(F)c(F)c1F)C(=O)c1ccc(N2CCCC2=O)cc1 returned Arr AP2 block 8.
Screening CC(=O)c1c(OC(=O)c2ccc(C)cc2)c2ccccc2n1C returned Fh CTSL1 inh 1, Lipid droplet 8, Arr AP2 block 20 and pCIP destab -10.
O=c1c([N+](=O)[O-])c[nH]c2ccccc12 was read as Fh CTSL1 inh 3, Lipid droplet -3, Arr AP2 block 5 and pCIP destab 5.
COc1ccc(OC)c(NC(=O)c2ccccc2SC)c1 was read as Fh CTSL1 inh 1, Lipid droplet -1, Arr AP2 block 2 and pCIP destab -9.
`COc1cccc(NC(=O)NCCC2=CCCCC2)c1` gave Fh CTSL1 inh -4, Lipid droplet -1, Arr AP2 block -29 and pCIP destab -12.
For COc1ccc(/C=C/C(=O)OCC(=O)NC2CC2)c(OC)c1 the results were Arr AP2 block 0.
For O=C(CCS(=O)(=O)c1ccccc1)NC12CC3CC(CC(C3)C1)C2 the results were Fh CTSL1 inh 2, Lipid droplet 13, Arr AP2 block 9 and pCIP destab 0.
`CCCCNC(=O)CC1N=C2c3ccccc3N=C(SCC(=O)Nc3cccc(OC)c3)N2C1=O` (stereo not drawn) gave Fh CTSL1 inh 2, Arr AP2 block 12 and pCIP destab -5.
`Cc1nn(C(C)C(=O)NCCc2ccccc2)c(=O)c2cc3occc3n12` (stereo not drawn) gave Fh CTSL1 inh 1, Lipid droplet -9, Arr AP2 block 26 and pCIP destab -10.
Screening COc1ccc(Br)cc1C(=O)Nc1cccc(NC(=O)c2ccco2)c1 returned Fh CTSL1 inh 0, Arr AP2 block -3 and pCIP destab 12.
For Cc1c(C#N)c(NC(=O)CCl)n(Cc2ccccc2)c1C the results were Fh CTSL1 inh 40*, Lipid droplet 3, Arr AP2 block 30 and pCIP destab -18.
`COC(=O)c1sc2cc([N+](=O)[O-])cc(SCC(C)C)c2c1N` gave Fh CTSL1 inh -4, Lipid droplet 56*, Arr AP2 block 28 and pCIP destab -26.
Screening C/C(=C\C=C\c1ccccc1)C(=O)c1c(C)cc(C)[nH]c1=O returned Fh CTSL1 inh 22*, Lipid droplet 13, Arr AP2 block -5 and pCIP destab -14.
O=C(CSc1ccc(F)cc1)N1CCC(c2nc3ccccc3s2)CC1 was read as Fh CTSL1 inh 4, Arr AP2 block -9 and pCIP destab -26.
Cc1noc(C)c1CSc1ncnc2sc3c(c12)CCCCC3 was read as Fh CTSL1 inh 0, Lipid droplet 27, Arr AP2 block 6 and pCIP destab -11.
For O=C(CN1C(=O)c2ccccc2S1(=O)=O)N1CCCCC1 the results were Fh CTSL1 inh -3, Lipid droplet -1, Arr AP2 block 21 and pCIP destab 5.
For Nc1c(N2CCCC2)cc(Cl)c2nonc12 the results were Fh CTSL1 inh 95*, Arr AP2 block 17 and pCIP destab -13.
For Cc1ccc(N2C(=O)C(CN3CCOCC3)C2c2ccccc2)cc1 (stereo not drawn) the results were Fh CTSL1 inh -2, Lipid droplet 4, Arr AP2 block 7 and pCIP destab 7.
Screening CC1CCCCC1NC(=O)/C=C/c1nc2ccccc2s1 (stereo not drawn) returned Fh CTSL1 inh 23*, Lipid droplet 1, Arr AP2 block -1 and pCIP destab -3.
`COc1cc(Br)c(C(=O)c2nccc3cc(OC)c(OC)cc23)cc1OC` gave Fh CTSL1 inh 103*, Lipid droplet -6, Arr AP2 block 11 and pCIP destab 1.
O=C1SCCC1NS(=O)(=O)c1ccc([N+](=O)[O-])cc1 (stereo not drawn) was read as Fh CTSL1 inh 21*, Lipid droplet 0, Arr AP2 block 24 and pCIP destab -10.
`COc1ccc(S(=O)(=O)N2CCOCC2)cc1NC(=O)CSc1ncccn1` gave Arr AP2 block 10.
Cc1cc(C)cc(-n2ncc3c2CCCC3NC(=O)C2CCC2)c1 (stereo not drawn) was read as Fh CTSL1 inh -5, Lipid droplet 16, Arr AP2 block -7 and pCIP destab -6.
Screening CCN(CC)S(=O)(=O)c1cccc(NC(=O)COC(=O)CNC(=O)c2cccc(F)c2)c1 returned Fh CTSL1 inh 18*, Lipid droplet 1, Arr AP2 block 4 and pCIP destab -15.
For COc1ccc(C(NC(=O)C(C)C)c2c(O)ccc3ccccc23)cc1 (stereo not drawn) the results were Fh CTSL1 inh 1, Lipid droplet -9, Arr AP2 block -6 and pCIP destab -4.
CCCCCOC(=O)C1C2C=CC3(CN(c4ccccc4C)C(=O)C13)O2 (stereo not drawn) was read as Fh CTSL1 inh 19*, Lipid droplet -23, Arr AP2 block 3 and pCIP destab -1.
For O=C1C(Nc2ccccc2)=C/C(=N/S(=O)(=O)c2cccs2)c2ccccc21 the results were Fh CTSL1 inh 82*, Lipid droplet -2 and Arr AP2 block 24.
`COc1ccc(C(=O)N/C(=C\c2ccc(Cl)cc2)C(=O)NCC2CCCO2)cc1` (stereo not drawn) gave Fh CTSL1 inh 17*, Lipid droplet -15, Arr AP2 block -2 and pCIP destab 7.

Screens as filed in PubChem.
